Measured values taken from ChEMBL document CHEMBL1146242, “Synthesis and antibacterial activity of novel oxazolidinones with methylene oxygen- and methylene sulfur-linked substituents at C5-position” (2007).
Converted amounts (≈) assume the structure as drawn.

Experiments:
Format in all cases: functional
[1] = test system: Haemophilus influenzae; assay: Antimicrobial activity against Haemophilus influenzae ATCC 49247 by agar dilution method
Outline: (§1)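 NCCLS agar dilution with serial 2-fold drug dilutions in Mueller Hinton agar, 16–0.015 µg/mL final. Drug stocks were 1 mg/mL in DMSO. The inoculum was a 0.5 McFarland saline colony suspension diluted 10-fold and replicator-spotted. As fastidious organisms, plates were incubated in 5% CO₂ at 35 °C for 18–24 h.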

[2] = test system: Streptococcus pyogenes; assay: Antimicrobial activity against Streptococcus pyogenes ATCC 19615 by agar dilution method
[3] = test system: Enterococcus faecalis; assay: Antimicrobial activity against Enterococcus faecalis ATCC 29212 by agar dilution method
Outline: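 Compounds were stocked at 1 mg/mL in DMSO. Direct colony suspensions in saline were set to 0.5 McFarland, diluted 10-fold and applied with a replicator. Plates were incubated in ambient air at 35 °C for 18–24 h.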

[4] = test system: Staphylococcus aureus; assay: Antimicrobial activity against methicillin-resistant Staphylococcus aureus 33 by agar dilution method
Outline: (§2)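 NCCLS agar dilution MIC in Mueller Hinton agar. Compounds were made up as 1 mg/mL DMSO stocks and serially diluted 2-fold into molten agar, final range 16 to 0.015. Direct colony suspensions in saline were set to 0.5 McFarland, diluted 10-fold, and spotted with a replicator. Plates were incubated in ambient air at 35 °C for 18–24 h.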

[5] = test system: Moraxella catarrhalis; assay: Antimicrobial activity against Moraxella catarrhalis M2 by agar dilution method
Outline: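 MIC was read by NCCLS agar dilution using doubling dilutions in Mueller Hinton agar, 16–0.015 µg/mL final, from 1 mg/mL DMSO stocks. Colonies were suspended in saline to 0.5 McFarland, diluted 10-fold and transferred with a replicator. Plates were incubated at 35 °C for 18–24 h.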

[6] = test system: Staphylococcus aureus; assay: Antimicrobial activity against methicillin-resistant Staphylococcus aureus 562 by agar dilution method; outline: as §2
[7] = test system: Streptococcus pneumoniae; assay: Antimicrobial activity against Streptococcus pneumoniae ATCC 6303 by agar dilution method; outline: as §1
[8] = test system: Enterococcus faecium; assay: Antimicrobial activity against vancomycin-resistant Enterococcus faecium 6A by agar dilution method; outline: as §2
[9] = test system: Staphylococcus aureus; assay: Antimicrobial activity against Staphylococcus aureus 15187 by agar dilution method; outline: as §2
[10] = test system: Staphylococcus aureus; assay: Antimicrobial activity against Staphylococcus aureus ATCC 25923 by agar dilution method; outline: as §2

Which results are given for `Cc1ccccc1S(=O)(=O)NC(=O)OC[C@H]1CN(c2ccc(N3CCN(c4ccc([N+](=O)[O-])s4)CC3)c(F)c2)C(=O)O1`?
MIC [1]: > 16 µg/mL; MIC [2]: 0.5 µg/mL (≈ 0.807 µM); MIC [3]: 8 µg/mL (≈ 12.9 µM); MIC [4]: 16 µg/mL (≈ 25.8 µM); MIC [5]: > 8 µg/mL; MIC [6]: 16 µg/mL (≈ 25.8 µM); MIC [7]: 1 µg/mL (≈ 1.61 µM); MIC [8]: 1 µg/mL (≈ 1.61 µM); MIC [9]: 16 µg/mL (≈ 25.8 µM); MIC [10]: 16 µg/mL (≈ 25.8 µM)

What does the source list for `CN[C@H](CC(C)C)C(=O)N[C@H]1C(=O)N[C@@H](CC(N)=O)C(=O)N[C@H]2C(=O)N[C@H]3C(=O)N[C@H](C(=O)N[C@H](C(=O)O)c4cc(O)cc(O)c4-c4cc3ccc4O)[C@H](O)c3ccc(c(Cl)c3)Oc3cc2cc(c3O[C@@H]2O[C@H](CO)[C@@H](O)[C@H](O)[C@H]2O[C@H]2C[C@](C)(N)[C@H](O)[C@H](C)O2)Oc2ccc(cc2Cl)[C@H]1O` [VANCOMYCIN]?
MIC [1]: > 64 µg/mL; MIC [5]: > 16 µg/mL; MIC [7]: 0.5 µg/mL (≈ 0.345 µM); MIC [8]: > 16 µg/mL

With `CC(=O)NC[C@H]1CN(c2ccc(N3CCOCC3)c(F)c2)C(=O)O1` [LINEZOLID] as the compound, how does the MIC [1] read?
The MIC was 4 µg/mL (≈ 11.9 µM).

What about the MIC [2] of the same compound?
Its MIC is 2 µg/mL (≈ 5.93 µM).

What about the MIC [5] of the same compound?
The MIC was > 4 µg/mL.

What about the MIC [8] of the same compound?
Its MIC is 2 µg/mL (≈ 5.93 µM).

`CC(=O)OC[C@H]1CN(c2ccc(N3CCN(c4ccc([N+](=O)[O-])s4)CC3)c(F)c2)C(=O)O1` was tested. Which MIC [1] did it give?
The MIC was > 16 µg/mL.

And the MIC [2]?
The MIC was 0.25 µg/mL (≈ 0.538 µM).

What about the MIC [3] of the same compound?
The MIC was 0.5 µg/mL (≈ 1.08 µM).

What about the MIC [4] of the same compound?
The MIC was 0.5 µg/mL (≈ 1.08 µM).

What about the MIC [5] of the same compound?
The MIC was > 16 µg/mL.

And the MIC [6]?
Its MIC is 0.5 µg/mL (≈ 1.08 µM).

And the MIC [7]?
Its MIC is 1 µg/mL (≈ 2.15 µM).

What about the MIC [8] of the same compound?
The MIC was 1 µg/mL (≈ 2.15 µM).

And the MIC [9]?
The MIC was 0.5 µg/mL (≈ 1.08 µM).

And the MIC [10]?
The MIC was 0.5 µg/mL (≈ 1.08 µM).

How did the MIC [1] turn out when `CC(=O)NC[C@H]1CN(c2ccc(N3CCN(c4ccc([N+](=O)[O-])s4)CC3)c(F)c2)C(=O)O1` was run?
Its MIC is 8 µg/mL (≈ 17.3 µM).

What about the MIC [2] of the same compound?
The MIC was 0.125 µg/mL (≈ 0.27 µM).

And the MIC [3]?
The MIC was 0.25 µg/mL (≈ 0.539 µM).

What about the MIC [4] of the same compound?
The MIC was 0.25 µg/mL (≈ 0.539 µM).

What about the MIC [5] of the same compound?
Its MIC is 0.25 µg/mL (≈ 0.539 µM).

What about the MIC [6] of the same compound?
The MIC was 0.25 µg/mL (≈ 0.539 µM).

And the MIC [7]?
Its MIC is 0.125 µg/mL (≈ 0.27 µM).

What about the MIC [8] of the same compound?
Its MIC is 0.25 µg/mL (≈ 0.539 µM).

And the MIC [9]?
Its MIC is 0.25 µg/mL (≈ 0.539 µM).

And the MIC [10]?
The MIC was 0.25 µg/mL (≈ 0.539 µM).

With `O=C1O[C@@H](CO)CN1c1ccc(N2CCN(c3ccc([N+](=O)[O-])s3)CC2)c(F)c1` as the compound, how does the MIC [1] read?
The MIC was 8 µg/mL (≈ 18.9 µM).

What about the MIC [2] of the same compound?
Its MIC is 0.5 µg/mL (≈ 1.18 µM).

And the MIC [3]?
Its MIC is 0.5 µg/mL (≈ 1.18 µM).

What about the MIC [4] of the same compound?
The MIC was 0.5 µg/mL (≈ 1.18 µM).

And the MIC [5]?
The MIC was 2 µg/mL (≈ 4.73 µM).

What about the MIC [6] of the same compound?
Its MIC is 0.5 µg/mL (≈ 1.18 µM).

What about the MIC [7] of the same compound?
The MIC was 1 µg/mL (≈ 2.37 µM).

And the MIC [8]?
Its MIC is 0.5 µg/mL (≈ 1.18 µM).

And the MIC [9]?
The MIC was 0.5 µg/mL (≈ 1.18 µM).

What about the MIC [10] of the same compound?
Its MIC is 0.5 µg/mL (≈ 1.18 µM).
